pKi: −log10 of the molar value. A value given as a limit tells only on which side of the number the result lay.

This is an account of results in ChEMBL document CHEMBL1127053, “3,4-Dimethyl-4-(3-hydroxyphenyl)piperidines: opioid antagonists with potent anorectant activity” (J Med Chem, 1993).

The target of one experiment is Mu-type opioid receptor (Rattus norvegicus, UniProt P33535). Briefly: Binding affinity towards mu-opioid receptor by the displacement of [3H]Nal in rat brain homogenates. The format is tissue-based. For orientation: In a radioligand displacement assay an active substance lowers the binding of a labelled ligand.
In experiment [1] the target is Mu-type opioid receptor (Mus musculus) (UniProt P42866). Kind of experiment: Antagonistic activity towards morphine induced mu-opioid receptor by mouse writhing assay at 1.25 mg/kg subcutaneously. The format is functional, organism-based. Also noted: dose 1.25 mg/kg. The essentials:
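Mouse acetic acid writhing: 0.6% acetic acid ip, writhes counted for 10 min starting 5 min after injection. Agonist (morphine 1.25 mg/kg or U50,488 2.5 mg/kg) and antagonist given sc 20 min before acid. 5 mice/point, ≥5 doses varied 2-fold, each mouse used once. AD50 = antagonist dose reducing agonist-induced writhing inhibition to 50%.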

The subject of experiment [2] is Rattus norvegicus. Kind of experiment: Tested for concentration required to reduce the food consumption by 20 % subcutaneously; effect on feeding was minimal and not dose related. Particulars: sc. It counts as functional. The essentials:
(§1)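 Obese Zucker rats, 3-4 months old, trained to eat only 8 am-4 pm. Groups of 4 (2 male, 2 female), with one saline control group daily. Compound in saline with 10% DMSO, given sc on 3 consecutive days, typical doses 5.0-0.08 mg/kg (0.02-20 in some cases). Intake measured over the first 4 h. ED20 from regression of the linear portion of the dose-response curve.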

Experiment [3] deals with Kappa-type opioid receptor (Rattus norvegicus) (UniProt P34975). Kind of experiment: Antagonism of bremazocine induced kappa receptor diuresis in rats at a concentration of 0.08 mg/kg subcutaneously. It counts as functional, organism-based. More on the design: dose 0.08 mg/kg. The essentials: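 Male Long-Evans hooded rats (350-500 g), reused no more than twice weekly. Bremazocine 0.08 mg/kg sc, test antagonist sc on the opposite side without delay. Rats housed in metabolism cages; urine volume recorded at 2 and 5 h. 3 rats/dose, doses varied 2-fold. AD50 = dose reducing cumulative 5-h induced urination by 50%.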

Experiment [4] has as its target Kappa-type opioid receptor (Mus musculus) (UniProt P33534). Kind of experiment: Antagonist activity towards U50 488 induced kappa opioid receptor by mouse writhing assay at 2.5 mg/kg subcutaneously. The format is functional, organism-based. Also noted: dose 2.5 mg/kg. The essentials:
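Mouse acetic acid writhing: 0.6% acetic acid ip, writhes counted for 10 min starting 5 min after injection. 5 mice/point, ≥5 doses varied 2-fold, each mouse used once. AD50 = antagonist dose reducing agonist-induced writhing inhibition to 50%.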
For orientation: In writhing tests, fewer writhes than in controls are read as antinociception.

The target in experiment [5] is Kappa-type opioid receptor (Cavia porcellus, UniProt P41144). Kind of experiment: Binding affinity towards kappa opioid receptor by displacement of [3H]EKC in guinea pig cortical tissue. In a few lines: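 Radioligand displacement. Kappa: [3H]EKC, guinea pig cortex, with fentanyl and DADL added to block mu/delta binding. Delta: [3H]DADL, rat brain homogenate.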

Experiment [6] relates to Rattus norvegicus. Briefly: Tested for concentration required to reduce the food consumption by 20 % subcutaneously. The format is functional. Particulars: Rattus norvegicus, sc; read-out: ED50. The essentials: as §1
In experiment [7] the target is Kappa-type opioid receptor (Cavia porcellus) (UniProt P41144). Kind of experiment: Binding affinity towards kappa-opioid receptor by displacement of [3H]EKC in guinea pig cortical tissue at 10 nM. In a few lines: (§2)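 [3H]EKC binding to guinea pig cortical tissue, with fentanyl and DADL present to block mu and delta sites. Percent displacement measured at 10 and 100 nM test compound, run in triplicate.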

The target is the same in experiment [8]. Kind of experiment: Binding affinity towards kappa-opioid receptor by displacement of [3H]EKC in guinea pig cortical tissue at 100 nM. In a few lines:
as §2

Experiment [9] relates to Rattus norvegicus. Briefly: Tested for concentration required to reduce the food consumption by 20 % subcutaneously; The maximum effect achievedwas approximately 20% and not dose related. The format is functional. Particulars: sc. The essentials:
as §1

Kappa-type opioid receptor (Mus musculus), sequence (P33534 whole entry): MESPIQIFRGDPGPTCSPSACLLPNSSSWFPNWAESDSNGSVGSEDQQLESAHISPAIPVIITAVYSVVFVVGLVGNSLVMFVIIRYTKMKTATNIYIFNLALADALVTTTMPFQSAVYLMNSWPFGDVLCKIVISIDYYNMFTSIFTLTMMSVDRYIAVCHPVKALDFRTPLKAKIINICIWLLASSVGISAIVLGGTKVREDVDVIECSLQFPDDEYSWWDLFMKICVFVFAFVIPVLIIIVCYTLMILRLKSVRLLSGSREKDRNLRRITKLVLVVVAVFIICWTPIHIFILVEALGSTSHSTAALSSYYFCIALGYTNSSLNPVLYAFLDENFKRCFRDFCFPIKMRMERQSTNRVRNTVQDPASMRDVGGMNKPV
Kappa-type opioid receptor (Cavia porcellus), sequence (P41144 whole entry): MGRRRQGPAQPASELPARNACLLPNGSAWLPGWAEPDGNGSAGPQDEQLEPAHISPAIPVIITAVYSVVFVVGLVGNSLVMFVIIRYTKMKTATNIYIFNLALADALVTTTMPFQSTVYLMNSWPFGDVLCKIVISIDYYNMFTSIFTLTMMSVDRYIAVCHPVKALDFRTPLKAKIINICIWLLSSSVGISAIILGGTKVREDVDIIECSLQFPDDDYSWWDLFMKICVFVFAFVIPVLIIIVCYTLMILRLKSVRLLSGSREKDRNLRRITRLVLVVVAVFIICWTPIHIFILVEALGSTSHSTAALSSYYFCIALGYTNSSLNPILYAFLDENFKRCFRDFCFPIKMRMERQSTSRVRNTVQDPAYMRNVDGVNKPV
Kappa-type opioid receptor (Rattus norvegicus), sequence (P34975 whole entry): as the sequence (P33534 whole entry) above, with D11E, S17A, S51P, A308V counted along it
Mu-type opioid receptor (Mus musculus), sequence (P42866 whole entry): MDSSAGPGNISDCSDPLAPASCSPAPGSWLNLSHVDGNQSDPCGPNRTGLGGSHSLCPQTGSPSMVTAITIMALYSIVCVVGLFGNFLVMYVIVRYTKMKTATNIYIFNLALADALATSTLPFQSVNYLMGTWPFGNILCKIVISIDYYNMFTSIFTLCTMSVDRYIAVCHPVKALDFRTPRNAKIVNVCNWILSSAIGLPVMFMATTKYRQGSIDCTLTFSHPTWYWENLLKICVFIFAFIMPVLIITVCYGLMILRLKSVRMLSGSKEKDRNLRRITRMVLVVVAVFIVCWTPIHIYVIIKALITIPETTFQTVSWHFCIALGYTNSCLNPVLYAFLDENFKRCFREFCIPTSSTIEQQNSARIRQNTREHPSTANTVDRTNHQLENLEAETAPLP
Kappa-type opioid receptor, sequence (P41144 whole entry): as the sequence (P41144 whole entry) above
Mu-type opioid receptor, sequence (P33535 whole entry): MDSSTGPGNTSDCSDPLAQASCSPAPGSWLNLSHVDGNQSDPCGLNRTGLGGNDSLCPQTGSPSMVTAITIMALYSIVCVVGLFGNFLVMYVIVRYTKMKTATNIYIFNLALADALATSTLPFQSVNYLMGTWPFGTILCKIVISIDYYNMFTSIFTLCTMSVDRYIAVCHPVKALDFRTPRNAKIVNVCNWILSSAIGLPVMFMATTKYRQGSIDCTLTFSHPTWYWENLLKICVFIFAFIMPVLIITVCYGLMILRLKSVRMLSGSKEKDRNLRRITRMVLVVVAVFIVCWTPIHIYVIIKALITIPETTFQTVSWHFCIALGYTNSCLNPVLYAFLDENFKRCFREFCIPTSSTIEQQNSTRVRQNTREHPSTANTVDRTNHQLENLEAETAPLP

As a reminder, the pKi is −log10 of the Ki, conventionally taken in molar units. A low value points to a high Ki. For `C[C@@H]1CN(CC[C@@H](O)C2CCCCC2)CC[C@]1(C)c1cccc(O)c1`, the pKi at Mu-type opioid receptor was 8.66; in [5], 7.84. Moreover, the AD50 in experiment [1] was determined as 0.52 mg/kg; in [3], 5.2 mg/kg; in experiment [4] it was 0.52 mg/kg. The same compound returned an ED50 in the experiment on Rattus norvegicus [2] greater than 1.25 mg/kg.

Regarding `CCCCCCCN1CC[C@@](C)(c2cccc(O)c2)[C@@H](C)C1`, in the experiment on Rattus norvegicus [6], the ED50 was determined as 0.4 mg/kg. The Displacement in [7] is 57%; in experiment [8], 87%. Further, the AD50 in [1] was 0.21 mg/kg; in experiment [3], 3.3 mg/kg; in experiment [4], greater than 0.64 mg/kg.

For the compound `O=C1CC[C@@]2(O)[C@H]3Cc4ccc(O)c5c4[C@@]2(CCN3CC2CC2)[C@H]1O5` [NALTREXONE], the ED50 with Rattus norvegicus [9] turned out to be 1.7 mg/kg.

As for `CCCCCN1CC[C@@](C)(c2cccc(O)c2)[C@@H](C)C1`, the ED50 with Rattus norvegicus [6] stood at 3.8 mg/kg. The Displacement in experiment [7] is 44%; in experiment [8], 78%. In addition, the AD50 in experiment [4] is 0.6 mg/kg.
